Assay results of several laboratories.
Lines come from different studies, so protocols differ.
Target: Casein kinase I isoform delta (CSNK1D, Homo sapiens, UniProt P48730)

SMILES | read-out | action | technique | concentration | measurement | value
CS(=O)(=O)Nc1cccc(-c2csc(NC(=O)CSc3nc4nccnc4c(=O)n3CCc3ccccc3)n2)c1 | enzyme activity | inhibitor |  | 10 µM | inhibition | 10%
Cc1cc(-n2nc(Cc3cc(F)cc(C(F)(F)F)c3)nc2C)ccc1C(N)=O | cell-free assay |  | competition with immobilised ligand | 1 µM | remaining binding | 100%
Nc1ncnc2occ(-c3ccc(NC(=O)Nc4cc(C(F)(F)F)ccc4F)cc3)c12 | cell-free assay | inhibitor |  | 20 µM | remaining signal | 3.9%
O=C(NCc1ncc(C(F)(F)F)cc1Cl)c1ccc2c(c1)C1(CCS(=O)(=O)CC1)[C@@H](C1CC1)N2S(=O)(=O)c1ccc(F)cc1 | cell-free assay |  | competition with immobilised ligand | 1 µM | remaining binding | 93%
CC(C)(O)[C@H]1CC[C@H](Nc2ccc3ncc(-c4cccc(C(F)(F)F)c4)n3n2)CC1 | enzyme activity | inhibitor |  | 1 µM | remaining activity | 84.2%
CCCOc1ccc([C@H]2[C@H](C(=O)O)[C@@H](c3ccc4c(c3)OCO4)CN2CC(=O)Nc2c(CC)cccc2CC)cc1 | cell-free assay |  | competition with immobilised ligand | 1 µM | remaining binding | 80%
CNc1cccc2cc(C(=O)Nc3ccc(C(=O)O)cc3)c(=O)[nH]c12 | enzyme activity | inhibitor |  | 10 µM | inhibition | 25%
CO[C@H]1CC[C@H](CNc2ccc(S(=O)(=O)NC(=O)c3ccc(N4CCN(CC5=C(c6ccc(Cl)cc6)CC(C)(C)CC5)CC4)cc3Oc3cnc4[nH]ccc4c3)cc2[N+](=O)[O-])CC1 | cell-free assay |  | competition with immobilised ligand | 1 µM | remaining binding | 93%
O=C(Nc1cnn(-c2csc(C(=O)NC3COC3)c2)c1)Nc1ccccc1Cl | enzyme activity | inhibitor |  | 5 µM | remaining activity | 101%
CO[C@@H](C)c1c(Nc2ccc([C@H](N(C)C(=O)C3CCS(=O)(=O)CC3)C(F)(F)F)cc2)cnc2cc(Cl)nn12 | cell-free assay |  | competition with immobilised ligand | 1 µM | remaining binding | 88%
COc1cc(Nc2cnc(C#N)c(O[C@H](C)CN(C)C)n2)ncc1-c1cnn(C)c1 | enzyme activity | inhibitor | radiometric | 10 µM | remaining activity | 22%
CN1CC(Oc2cnc(C#N)cc2-c2ccn3nc(NC(=O)C4CC4)cc3c2)C1 | enzyme activity | inhibitor |  | 1 µM | inhibition | -20%
CS(=O)(=O)CCNCc1ccc(-c2ccc3ncnc(Nc4ccc(OCc5cccc(F)c5)c(Cl)c4)c3c2)o1 | cell-free assay |  |  | 0.5 µM | remaining signal | 91.2%
CC(C)(C)c1nc(-c2cccc(NS(=O)(=O)c3c(F)cccc3F)c2F)c(-c2ccnc(N)n2)s1 | enzyme activity | inhibitor | radiometric | 1 µM | remaining activity | 81%
O=C(Cc1cccc(Cl)c1)Nc1nc2ccccc2s1 | cell-free assay |  |  | 10 µM | inhibition | > 60%
FC(F)(F)Oc1cccc(-c2cnc3ccc(-c4ccncc4)nn23)c1 | enzyme activity | inhibitor | radiometric | 5 µM | activity vs control | 97%
COc1cc2ncnc(Nc3ccc(Oc4ccccc4)c(C)c3C)c2cc1OC | enzyme activity | inhibitor |  | 1 µM | inhibition | 1%
COc1cc2c(Nc3ccc(Br)cc3F)ncnc2cc1OCC1CCN(C)CC1 | cell-free assay |  |  | 0.5 µM | remaining signal | 94.4%
CCCOc1ccc(OC)c(F)c1C(=O)c1ccc(C(=O)N[C@@H]2CNC[C@H]2NC(=O)c2ccc3[nH]ncc3c2)cc1 | enzyme activity | inhibitor |  | 10 µM | remaining activity | 43%
C[C@@]1(Cc2ccc(C#N)cc2)C(=O)N(c2cc(Cl)cc(Cl)c2)c2ncc(C(=O)NC3(c4nc(C5CCC5)no4)CC3)n21 | cell-free assay |  | competition with immobilised ligand | 1 µM | remaining binding | 100%
COc1cc(/C=C/C(=O)CC(=O)/C=C/c2ccc(O)c(OC)c2)ccc1O | enzyme activity | inhibitor |  | 1 µM | activity vs control | 105%
Nc1c(C(=O)NCc2ccc(C(=O)NCCCC3CCCCC3)cc2)cnn1-c1ccccc1 | cell-free assay |  | competition with immobilised ligand | 0.1 µM | remaining binding | 100%
Nc1ncnc2c1cnn2-c1ccccc1 | cell-free assay |  |  | 0.5 µM | remaining signal | 79.5%
O=C1CCc2cc(Nc3cc(OC4CCOCC4)c([N+](=O)[O-])cc3Cl)ccc2N1 | cell-free assay |  | competition with immobilised ligand | 1 µM | remaining binding | 90%
O=C1Nc2ccc(Cl)cc2C1=Cc1cc(Cl)c(O)c(Cl)c1 | cell-free assay |  |  | 0.5 µM | remaining signal | 89.6%
